Assay results: ChEMBL document CHEMBL4680172, “Synthesis and biological evaluation of coumarin derivatives as α-glucosidase inhibitors” (Eur J Med Chem, 2020)
Active and inactive are the calls of the source. No cut-off for these calls is given here.

Experiments:
[1] = Inhibition of Saccharomyces cerevisiae alpha-glucosidase using PNPG as substrate preincubated for 10 mins followed by substrate addition measured after 30 mins
Method in brief: (§1)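 Enzyme 0.1 U/mL final in 0.1 M potassium phosphate, pH 6.8, with compound added from DMSO; 10 min at 37 ℃, then PNPG at 1 mmol/L final, another 30 min at 37 ℃. Absorbance read at 405 nm against a no-compound control. Line 1 screened at a single 100 µM; IC50 from the %inhibition–concentration plot. Duplicates, means taken.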

Saccharomyces cerevisiae [2] = test: Inhibition of Saccharomyces cerevisiae alpha-glucosidase at 100 uM using PNPG as substrate preincubated for 10 mins followed by substrate addition measured after 30 mins relative to control; settings: time 40.0 min; method in brief: as §1
Saccharomyces cerevisiae [3] = test: Mixed type inhibition of Saccharomyces cerevisiae alpha-glucosidase assessed as equilibrium constant for free enzyme using varying level of PNPG as substrate by Lineweaver-Burk double reciprocal plot analysis
Method in brief: (§2)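 Run as the PNPG/phosphate pH 6.8, 37 ℃, 405 nm assay, but with compound concentration varied together with either PNPG or enzyme level. Lineweaver-Burk plots were made. KI (free enzyme) and KIS (enzyme–substrate complex) were taken from apparent Km/Vmax and 1/Vmax plotted against inhibitor concentration.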

Saccharomyces cerevisiae [4] = test: Mixed type inhibition of Saccharomyces cerevisiae alpha-glucosidase assessed as equilibrium constant for enzyme substrate complex using varying level of PNPG as substrate by Lineweaver-Burk double reciprocal plot analysis; method in brief: as §2
Saccharomyces cerevisiae [5] = test: Reversible inhibition of Saccharomyces cerevisiae alpha-glucosidase
Method in brief: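 Rate (ΔOD/min) was plotted against α-glucosidase concentration at several fixed inhibitor levels, 0–35 µM. Conditions otherwise as in the PNPG 405 nm assay at pH 6.8 and 37 ℃.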

Compound	IC50 [1]	inhibition (Saccharomyces cerevisiae [2])	Ke (Saccharomyces cerevisiae [3])	Ke (Saccharomyces cerevisiae [4])	inhibition (Saccharomyces cerevisiae [5])
O=C(/C=C/c1ccc(Br)cc1)Oc1cc(=O)oc2ccccc12	69.3 µM	61%	–	–	–
O=C(/C=C/c1ccc(C(F)(F)F)cc1)Oc1ccc2ccc(=O)oc2c1	> 100 µM	38.2%	–	–	–
O=C(/C=C/c1ccc(Cl)cc1)Oc1cc(=O)oc2ccccc12	> 100 µM	33.1%	–	–	–
O=C(/C=C/c1ccc(C(F)(F)F)cc1)Oc1cc(=O)oc2ccccc12	> 100 µM	41.9%	–	–	–
O=C(/C=C/c1ccccc1)Oc1cc(=O)oc2ccccc12	19.6 µM	83.5%	27.4 µM	13 µM	Active
O=C(/C=C/c1ccc(F)cc1)Oc1cc(=O)oc2ccccc12	41.7 µM	68.5%	–	–	–
O=C(/C=C/c1ccc(Cl)cc1)Oc1ccc2ccc(=O)oc2c1	> 100 µM	29.9%	–	–	–
C[C@H]1[C@H](C)CC[C@]2(C(=O)O)CC[C@]3(C)C(=CC[C@@H]4[C@@]5(C)CC[C@H](O)C(C)(C)[C@@H]5CC[C@]43C)[C@H]12 [URSOLIC ACID]	11.4 µM	–	–	–	–
O=C(/C=C/c1ccc(O)cc1)Oc1cc(=O)oc2ccccc12	> 100 µM	33.2%	–	–	–

Further lines, results first:

IC50 [1]	inhibition (Saccharomyces cerevisiae [2])	Ke (Saccharomyces cerevisiae [3])	Ke (Saccharomyces cerevisiae [4])	inhibition (Saccharomyces cerevisiae [5])	Compound
> 100 µM	30.1%	–	–	–	O=C(/C=C/c1ccc(Br)cc1)Oc1ccc2ccc(=O)oc2c1
> 100 µM	20.3%	–	–	–	COc1cc(/C=C/C(=O)Oc2ccc3ccc(=O)oc3c2)ccc1O
36.9 µM	73.2%	–	–	–	COc1ccc(/C=C/C(=O)Oc2cc(=O)oc3ccccc23)cc1
> 100 µM	20.2%	–	–	–	COc1ccc(/C=C/C(=O)Oc2ccc3ccc(=O)oc3c2)cc1
> 100 µM	19.5%	–	–	–	COc1cc(/C=C/C(=O)Oc2cc(=O)oc3ccccc23)ccc1O
9000 µM	–	–	–	–	O=c1ccc2ccc(O)cc2o1 [UMBELLIFERONE]
94.5 µM	54.7%	–	–	–	Cc1ccc(/C=C/C(=O)Oc2ccc3ccc(=O)oc3c2)cc1
> 100 µM	13.1%	–	–	–	O=C(/C=C/c1ccc(O)cc1)Oc1ccc2ccc(=O)oc2c1
13 µM	89.9%	27 µM	13.7 µM	Active	Cc1ccc(/C=C/C(=O)Oc2cc(=O)oc3ccccc23)cc1
> 100 µM	45.6%	–	–	–	O=C(/C=C/c1ccccc1)Oc1ccc2ccc(=O)oc2c1 [7-CINNAMOYLOXYCOUMARIN]
15000 µM	–	–	–	–	O=C(O)/C=C/c1ccccc1 [CINNAMIC ACID]
> 100 µM	26.2%	–	–	–	O=C(/C=C/c1ccc(F)cc1)Oc1ccc2ccc(=O)oc2c1
